≈ marks a conversion by molar mass, not a printed value. Calls of active or inactive are those of the source. No cut-off for these calls is given here.
test system: P388; test: Effective dose against 50% reduction in Murine leukemia (P-388) cell number after 3-day incubation; - indicates inactive; format: functional, cell-based; conditions: Mus musculus

| Compound | ED50 |
| --- | --- |
| COc1cccc2sc(-c3ccccc3)cc(=O)c12 | inactive |
| O=c1cc(-c2ccccc2)sc2ccc(O)cc12 | inactive |
| O=c1cc(-c2ccccc2)sc2cccc(O)c12 | inactive |
| O=c1cc(-c2ccccc2)sc2ccccc12 | inactive |
| O=c1cc(-c2ccccc2)sc2cc(O)ccc12 | inactive |
| COc1cc2sc(-c3ccccc3)cc(=O)c2cc1OC | inactive |
| COc1ccc2sc(-c3ccccc3)cc(=O)c2c1 | inactive |
| CC(=O)Oc1ccc2c(=O)cc(-c3ccccc3)sc2c1 | inactive |
| COc1ccc2c(=O)cc(-c3ccccc3)sc2c1 | inactive |

test system: P388; test: Effective dose against 50% reduction in Murine leukemia (P-388) cell number after 3-day incubation; format: functional; conditions: Mus musculus, P388, 72 h; read-out: ED50 (the source's name)

| Compound | EC50 [mg/L] |
| --- | --- |
| Nc1cccc2sc(-c3ccccc3)cc(=O)c12 | 9.31 (≈ 36.8 µM) |

test system: RPMI; test: Effective dose against 50% reduction in Human melanoma (RPMI)cell number after 3-day incubation; - indicates inactive; format: functional, cell-based; conditions: not given

| Compound | ED50 |
| --- | --- |
| O=c1cc(-c2ccccc2)sc2cccc(O)c12 | inactive |
| O=c1cc(-c2ccccc2)sc2ccccc12 | inactive |
| Nc1cccc2sc(-c3ccccc3)cc(=O)c12 | inactive |
| O=c1cc(-c2ccccc2)sc2cc(O)ccc12 | inactive |
| COc1ccc2sc(-c3ccccc3)cc(=O)c2c1 | inactive |
| CC(=O)Oc1ccc2c(=O)cc(-c3ccccc3)sc2c1 | inactive |
| COc1ccc2c(=O)cc(-c3ccccc3)sc2c1 | inactive |

test system: KB; test: Effective dose against 50% reduction in Human epidermoid carcinoma of the nasopharynx (KB) cell number after 3-day incubation; format: functional; conditions: 72 h, read-out: ED50 (the source's name)

| Compound | EC50 [mg/L] |
| --- | --- |
| COc1cc2sc(-c3ccccc3)cc(=O)c2cc1OC | 4.23 (≈ 14.2 µM) |
| COc1ccc2c(=O)cc(-c3ccccc3)sc2c1 | 5.5 (≈ 20.5 µM) |

test system: not listed separately; test: Therapeutic index valued has been determined in H9 cells; format: cell-based; conditions: human, read-out: Therapeutic index

| Compound | selectivity ratio |
| --- | --- |
| COc1cccc2sc(-c3ccccc3)cc(=O)c12 | 1 |
| O=c1cc(-c2ccccc2)sc2ccc(O)cc12 | 4.2 |
| Nc1cccc2sc(-c3ccccc3)cc(=O)c12 | 2.5 |
| O=c1cc(-c2ccccc2)sc2cc(O)ccc12 | 5.7 |
| CC(=O)Oc1ccc2c(=O)cc(-c3ccccc3)sc2c1 | 0.6 |

test system: H9; test: Inhibitory activity against growth of uninfected H9 lymphocytes; format: functional, cell-based; conditions: Homo sapiens
In short: (§1)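 Uninfected H9 cultures exposed to compound diluted in medium for 4 days at 37 °C. Cell density counted in a Coulter counter; IC₅₀ determined.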

| Compound | IC50 [mg/L] |
| --- | --- |
| Nc1cccc2sc(-c3ccccc3)cc(=O)c12 | 50 (≈ 197 µM) |
| O=c1cc(-c2ccccc2)sc2cc(O)ccc12 | 40 (≈ 157 µM) |
| CC(=O)Oc1ccc2c(=O)cc(-c3ccccc3)sc2c1 | 45 (≈ 152 µM) |

target: DNA topoisomerase II (Homo sapiens) (UniProt P11388+Q02880); test: Inhibitory activity against DNA topoisomerase II at dose 100 uM; format: protein assay; conditions: not given
In short: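 Topo II activity read as ATP-dependent unknotting of P4 DNA. Test compound at 100 µM; % inhibition is relative to enzyme and DNA control reactions. VP-16 served as the reference inhibitor.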

| Compound | inhibition [%] |
| --- | --- |
| Nc1cccc2sc(-c3ccccc3)cc(=O)c12 | 0 |

test system: RPMI; test: Effective dose against 50% reduction in Human melanoma (RPMI)cell number after 3-day incubation; format: functional; conditions: 72 h, read-out: ED50 (the source's name)

| Compound | EC50 [mg/L] |
| --- | --- |
| O=c1cc(-c2ccccc2)sc2ccc(O)cc12 | 0.55 (≈ 2.16 µM) |
| COc1cc2sc(-c3ccccc3)cc(=O)c2cc1OC | 8.89 (≈ 29.8 µM) |

target: T1, DNA topoisomerase 1 (Homo sapiens) (UniProt P11387); test: Inhibitory activity against DNA topoisomerase I at dose 100 uM; conditions: not given
T1 sequence (whole entry): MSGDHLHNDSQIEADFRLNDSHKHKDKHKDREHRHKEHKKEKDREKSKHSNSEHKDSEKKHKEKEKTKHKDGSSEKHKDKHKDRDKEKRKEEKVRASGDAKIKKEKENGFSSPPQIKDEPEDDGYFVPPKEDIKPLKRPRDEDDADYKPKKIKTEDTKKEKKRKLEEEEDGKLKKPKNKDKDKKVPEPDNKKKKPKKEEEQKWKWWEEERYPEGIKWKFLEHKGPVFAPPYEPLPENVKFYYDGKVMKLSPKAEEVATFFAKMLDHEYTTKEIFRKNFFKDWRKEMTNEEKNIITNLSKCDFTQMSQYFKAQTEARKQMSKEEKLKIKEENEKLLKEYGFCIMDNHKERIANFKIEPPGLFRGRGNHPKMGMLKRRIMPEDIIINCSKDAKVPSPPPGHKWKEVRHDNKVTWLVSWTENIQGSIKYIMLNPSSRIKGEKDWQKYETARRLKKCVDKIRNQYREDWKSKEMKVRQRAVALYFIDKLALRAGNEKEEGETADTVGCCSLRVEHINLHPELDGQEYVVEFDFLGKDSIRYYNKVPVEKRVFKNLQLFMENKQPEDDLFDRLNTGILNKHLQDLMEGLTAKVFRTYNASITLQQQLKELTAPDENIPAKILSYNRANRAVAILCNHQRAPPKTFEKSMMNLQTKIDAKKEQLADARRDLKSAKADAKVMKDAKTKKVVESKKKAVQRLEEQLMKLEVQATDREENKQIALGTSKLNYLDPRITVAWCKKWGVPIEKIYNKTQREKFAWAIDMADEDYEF
In short: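 Topo I activity read as ATP-independent relaxation of supercoiled plasmid DNA. Test compound at 100 µM; % inhibition is relative to enzyme and DNA control reactions. Camptothecin served as the positive inhibitor control.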

| Compound | inhibition [%] |
| --- | --- |
| Nc1cccc2sc(-c3ccccc3)cc(=O)c12 | 100 |

test system: A549; test: Effective dose against 50% reduction in Human lung carcinoma (A-549) cell number after 3-day incubation.; format: functional, cell-based; conditions: not given

| Compound | ED50 |
| --- | --- |
| COc1cccc2sc(-c3ccccc3)cc(=O)c12 | inactive |
| O=c1cc(-c2ccccc2)sc2ccc(O)cc12 | inactive |
| O=c1cc(-c2ccccc2)sc2cccc(O)c12 | inactive |
| O=c1cc(-c2ccccc2)sc2ccccc12 | inactive |
| Nc1cccc2sc(-c3ccccc3)cc(=O)c12 | inactive |
| O=c1cc(-c2ccccc2)sc2cc(O)ccc12 | inactive |
| COc1cc2sc(-c3ccccc3)cc(=O)c2cc1OC | inactive |
| COc1ccc2sc(-c3ccccc3)cc(=O)c2c1 | inactive |
| CC(=O)Oc1ccc2c(=O)cc(-c3ccccc3)sc2c1 | inactive |
| COc1ccc2c(=O)cc(-c3ccccc3)sc2c1 | inactive |

test system: TE-671; test: Effective dose against 50% reduction in Human CNS tumor (TE671) cell number after 3-day incubation; - indicates inactive; format: functional, cell-based; conditions: not given

| Compound | ED50 |
| --- | --- |
| COc1cccc2sc(-c3ccccc3)cc(=O)c12 | inactive |
| O=c1cc(-c2ccccc2)sc2cccc(O)c12 | inactive |
| O=c1cc(-c2ccccc2)sc2ccccc12 | inactive |
| Nc1cccc2sc(-c3ccccc3)cc(=O)c12 | inactive |
| O=c1cc(-c2ccccc2)sc2cc(O)ccc12 | inactive |
| COc1cc2sc(-c3ccccc3)cc(=O)c2cc1OC | inactive |
| COc1ccc2sc(-c3ccccc3)cc(=O)c2c1 | inactive |
| CC(=O)Oc1ccc2c(=O)cc(-c3ccccc3)sc2c1 | inactive |
| COc1ccc2c(=O)cc(-c3ccccc3)sc2c1 | inactive |

test system: KB; test: Cellular protein-linked DNA breaks in KB oral carcinoma cell culture treated in triplicate at 50 uM for 1 hr; format: functional, Homo sapiens; conditions: not given
In short: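 Read-out is potassium-SDS precipitable cpm in treated KB cultures, expressed as fold.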

| Compound | Activity |
| --- | --- |
| Nc1cccc2sc(-c3ccccc3)cc(=O)c12 | 1 |

test system: HCT-8; test: Effective dose against 50% reduction in Human ileocecal carcinoma (HCT-8) cell number after 3-day incubation.; format: functional, cell-based; conditions: not given

| Compound | ED50 |
| --- | --- |
| COc1cccc2sc(-c3ccccc3)cc(=O)c12 | inactive |
| O=c1cc(-c2ccccc2)sc2ccc(O)cc12 | inactive |
| O=c1cc(-c2ccccc2)sc2cccc(O)c12 | inactive |
| O=c1cc(-c2ccccc2)sc2ccccc12 | inactive |
| Nc1cccc2sc(-c3ccccc3)cc(=O)c12 | inactive |
| O=c1cc(-c2ccccc2)sc2cc(O)ccc12 | inactive |
| COc1ccc2sc(-c3ccccc3)cc(=O)c2c1 | inactive |
| CC(=O)Oc1ccc2c(=O)cc(-c3ccccc3)sc2c1 | inactive |

test system: KB; test: Effective dose against 50% reduction in Human epidermoid carcinoma of the nasopharynx (KB) cell number after 3-day incubation; - indicates inactive; format: functional, cell-based; conditions: not given

| Compound | ED50 |
| --- | --- |
| O=c1cc(-c2ccccc2)sc2ccc(O)cc12 | inactive |
| O=c1cc(-c2ccccc2)sc2cccc(O)c12 | inactive |
| O=c1cc(-c2ccccc2)sc2ccccc12 | inactive |
| Nc1cccc2sc(-c3ccccc3)cc(=O)c12 | inactive |
| O=c1cc(-c2ccccc2)sc2cc(O)ccc12 | inactive |
| COc1ccc2sc(-c3ccccc3)cc(=O)c2c1 | inactive |
| CC(=O)Oc1ccc2c(=O)cc(-c3ccccc3)sc2c1 | inactive |

test system: KB; test: Effective dose against Human epidermoid carcinoma of the nasopharynx; - indicates inactive; format: functional, cell-based; conditions: not given

| Compound | ED50 |
| --- | --- |
| COc1cccc2sc(-c3ccccc3)cc(=O)c12 | inactive |

test system: H9; test: Effective dose against growth of HIV infected H9 lymphocytes; format: functional; conditions: Homo sapiens, read-out: ED50 (the source's name)

| Compound | EC50 [mg/L] |
| --- | --- |
| Nc1cccc2sc(-c3ccccc3)cc(=O)c12 | 20 (≈ 78.9 µM) |
| O=c1cc(-c2ccccc2)sc2cc(O)ccc12 | 7 (≈ 27.5 µM) |
| CC(=O)Oc1ccc2c(=O)cc(-c3ccccc3)sc2c1 | 80 (≈ 270 µM) |

test system: RPMI; test: Effective dose against 50% reduction in Human melanoma(RPMI) cell number after 3-day incubation; format: functional; conditions: 72 h, read-out: ED50 (the source's name)

| Compound | EC50 [mg/L] |
| --- | --- |
| COc1cccc2sc(-c3ccccc3)cc(=O)c12 | 5.5 (≈ 20.5 µM) |

test system: H9; test: Inhibitory activity against growth of uninfected H9 lymphocytes by 50%; format: functional, cell-based; conditions: Homo sapiens; in short: as §1

| Compound | IC50 [mg/L] |
| --- | --- |
| COc1cccc2sc(-c3ccccc3)cc(=O)c12 | 7 (≈ 26.1 µM) |
| O=c1cc(-c2ccccc2)sc2ccc(O)cc12 | 40 (≈ 157 µM) |

test system: TE-671; test: Effective dose against 50% reduction in Human CNS tumor (TE671) cell number after 3-day incubation; format: functional; conditions: TE-671, 72 h, read-out: ED50 (the source's name)

| Compound | EC50 [mg/L] |
| --- | --- |
| O=c1cc(-c2ccccc2)sc2ccc(O)cc12 | 2.87 (≈ 11.3 µM) |

test system: HCT-8; test: Effective dose against 50% reduction in Human ileocecal carcinoma (HCT-8) cell number after 3-day incubation; format: functional; conditions: HCT-8, 72 h, read-out: ED50 (the source's name)

| Compound | EC50 [mg/L] |
| --- | --- |
| COc1cc2sc(-c3ccccc3)cc(=O)c2cc1OC | 9.33 (≈ 31.3 µM) |
| COc1ccc2c(=O)cc(-c3ccccc3)sc2c1 | 9.16 (≈ 34.1 µM) |

test system: H9; test: Effective dose against growth of HIV infected H9 lymphocytes by 50%; format: functional; conditions: Homo sapiens, read-out: ED50 (the source's name)

| Compound | EC50 [mg/L] |
| --- | --- |
| COc1cccc2sc(-c3ccccc3)cc(=O)c12 | 7 (≈ 26.1 µM) |
| O=c1cc(-c2ccccc2)sc2ccc(O)cc12 | 9.5 (≈ 37.4 µM) |
